Results from different studies.
Lines come from different studies, so protocols differ.
Target: Tyrosine-protein kinase FRK (FRK, Homo sapiens, UniProt P42685)

Nc1c(C(=O)NCc2ccc(C(=O)NCCCC3CCCCC3)cc2)cnn1-c1ccccc1  remaining binding (cell-free assay, competition with immobilised ligand; 0.1 µM): 100%
COc1ncc2cc3ccccc3nc2c1C#N  remaining binding (cell-free assay, competition with immobilised ligand; 5 µM): 99%
C[C@@H]1CCN(c2nccc(-c3cnn4ncccc34)n2)C1  remaining binding (binding; 1 µM): 100%
CNC(=O)[C@@H]1CC[C@@H](n2c(-c3ccc4cnccc4c3)nc3ccc(C(=O)NCc4cccc(C(N)=O)c4)cc32)C1  remaining binding (binding, competition with immobilised ligand; 1 µM): 100%
F[C@@H]1CCN(c2nccc(-c3cnn4ncccc34)n2)C1  remaining binding (binding; 1 µM): 88%
O=C(Nc1ccc(Oc2ccc(F)cc2)cc1)N1CCc2ncccc2[C@H]1c1ccc(F)cc1  remaining binding (cell-free assay, competition with immobilised ligand; 1 µM): 93%
C[C@@H](c1ccc(-n2cnc3c(N)ncnc32)cc1)N1CCc2nn(C)c(Cc3ccccc3)c2C1=O  remaining binding (binding, competition with immobilised ligand; 0.1 µM): 91%
O=C(c1ccc(Nc2ncc(Cl)c(-c3cc4ccccc4s3)n2)cc1)N1CCC(N2CCCC2)CC1  remaining binding (binding, competition with immobilised ligand; 1 µM): 90%
CCCOc1ccc([C@H]2[C@H](C(=O)O)[C@@H](c3ccc4c(c3)OCO4)CN2CC(=O)Nc2c(CC)cccc2CC)cc1  remaining binding (cell-free assay, competition with immobilised ligand; 1 µM): 100%
CN(C)c1nccc(-c2cnn3ncccc23)n1  remaining binding (binding, competition with immobilised ligand; 1 µM): 100%
O=C(Nc1c[nH]nc1C(=O)NC1CCNCC1)c1cc(F)cc(F)c1  remaining binding (binding, competition with immobilised ligand; 1 µM): 82%
CCN1CCN(Cc2ccc(C(=O)Nc3ccc(C)c(Oc4ccc5c(c4)CC(=O)N5)c3)cc2C(F)(F)F)CC1  remaining binding (binding, competition with immobilised ligand; 1 µM): 13%
COc1ccnn2ncc(-c3ccnc(N(C)C)n3)c12  remaining binding (binding; 1 µM): 92%
C=CC(=O)N1CCC(C(=O)NCC(=O)N2CCN(c3nc(-c4cnc(N)nc4C(F)F)nc(N4CCOCC4)n3)CC2)CC1  remaining binding (binding, competition with immobilised ligand; 1 µM): 100%
C[C@@H](c1cccc(C#N)c1)n1cc(Cl)cc(C(N)=O)c1=N  remaining binding (cell-free assay, competition with immobilised ligand; 1 µM): 100%
O=C(NCCCN1CCOCC1)c1ccc(Nc2ncc(Cl)c(-c3ccc(Cl)s3)n2)cc1  remaining binding (binding, competition with immobilised ligand; 1 µM): 100%
CC1CCCN1c1nccc(-c2cnn3ncccc23)n1 (stereo not shown)  remaining binding (binding, competition with immobilised ligand; 1 µM): 88%
CO[C@@H](C)c1c(Nc2ccc([C@H](N(C)C(=O)C3CCS(=O)(=O)CC3)C(F)(F)F)cc2)cnc2cc(Cl)nn12  remaining binding (cell-free assay, competition with immobilised ligand; 1 µM): 80%
CN(C)c1ncc(F)c(-c2cnn3ncccc23)n1  remaining binding (binding, competition with immobilised ligand; 1 µM): 100%
N#Cc1ccc(Nc2ccc3[nH]c(=O)[nH]c3c2)c(Cl)c1  remaining binding (cell-free assay, competition with immobilised ligand; 1 µM): 73%
Cc1cnc(Nc2ccc(C(=O)N3CCC(N4CCCC4)CC3)cc2)nc1-c1cc2ccccc2s1  remaining binding (binding, competition with immobilised ligand; 1 µM): 76%
N[C@H]1CCN(c2nccc(-c3cnn4ncccc34)n2)C1  remaining binding (binding, competition with immobilised ligand; 1 µM): 100%
